pEC50, pIC50: −log10 of the molar value.
What was measured:
[1] = tested on: Human immunodeficiency virus 1; assay: Antiviral activity against HIV1 3B infected in human MT4 cells at 50 to 100 times antiviral EC50 added 1 to 25 hrs post infection assessed as time required for loss of inhibition of viral replication measured at 30 hrs post infection by p24 ELISA method; format: functional
[2] = molecular target: T1, Human immunodeficiency virus type 1 integrase (Human immunodeficiency virus 1, UniProt Q7ZJM1); assay: Inhibition of HIV1 integrase strand transfer activity using 5'[digoxigenin]-GACCCTTTTAGTCAGTGTGGAAAATCTCTAGCA-3' as substrate incubated for 1 hr by ELISA
T1 sequence (Q7ZJM1 whole entry): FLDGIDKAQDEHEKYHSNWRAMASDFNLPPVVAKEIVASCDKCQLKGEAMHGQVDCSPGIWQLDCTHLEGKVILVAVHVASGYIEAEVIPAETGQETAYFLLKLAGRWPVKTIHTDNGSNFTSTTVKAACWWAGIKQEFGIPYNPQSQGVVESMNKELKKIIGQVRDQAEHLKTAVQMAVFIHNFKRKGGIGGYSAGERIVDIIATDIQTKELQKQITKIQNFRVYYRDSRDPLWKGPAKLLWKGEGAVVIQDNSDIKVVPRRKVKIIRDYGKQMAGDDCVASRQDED
Outline: (§1)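 ELISA with a 3'-biotin oligo and a 5'-digoxigenin partner oligo. Overall assay uses the full complementary oligo; strand transfer uses a precleaved oligo lacking the 3'-GT. Integrase at 160 nM final, annealed oligos 7 nM, in 10 mM MgCl2, 5 mM DTT, 20 mM HEPES pH 7.5, 0.5% PEG, 15% DMSO. Run 1 h at 37 °C, products denatured with NaOH, detected on avidin plates.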

[3] = molecular target: T1, Human immunodeficiency virus type 1 integrase; assay: Inhibition of HIV1 integrase using 3'-biotin-labelled and 5'-digoxigenin-labelled oligonucleotide substrate incubated for 1 hr by ELISA; outline: as §1
[4] = Cytotoxicity against human MT4 cells assessed as reduction in cell viability by MTT assay; format: cell-based
Outline: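 MT-4 cell viability was measured by MTT reduction, run in parallel with the antiviral assay using 5-fold serial compound dilutions. CC50 is the concentration reducing viability by 50%.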

[5] = Therapeutic index, ratio of CC50 for human MT4 cells to EC50 for HIV1 3B infected in human MT4 cells; format: cell-based; details: read-out: Ratio CC50/EC50
Outline: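 Ratio of CC50 to EC50. Both were determined in parallel by MTT in MT-4 cells, with the EC50 measured against HIV-1 IIIB cytopathic effect.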

[6] = tested on: Human immunodeficiency virus 1; assay: Antiviral activity against HIV1 3B infected in human MT4 cells assessed as reduction in virus-induced cytopathic effect by MTT assay; format: functional, organism-based; details: Human immunodeficiency virus 1, 3B
Outline: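 MT-4 cells infected with 100-300 CCID50 of HIV-1 IIIB, in the presence of 5-fold serial dilutions of compound. Cytopathic effect read by MTT reduction to formazan, measured spectrophotometrically. EC50 is the concentration giving 50% protection against virus-induced CPE.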

[7] = tested on: Human immunodeficiency virus 1; assay: Selectivity ratio of EC50 for raltegravir resistant HIV1 harboring integrase G140S/Q148H double mutant infected in human MT4 cells to EC50 for wild type HIV1 3B infected in human MT4 cells; format: functional
Outline: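 MT-4 cells were infected with 100–300 CCID₅₀ of virus stock (titrated in MT-4 cells) in the presence of 5-fold serial drug dilutions. EC₅₀ is the concentration giving 50% protection against virus-induced cytopathic effect, read by MTT reduction (MT-4/MTT assay). The value is the fold-change in EC₅₀ for each mutant strain relative to the wild-type HIV-1 strain.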

[8] = Inhibition of recombinant HIV1 reverse transcriptase RNase H activity using calf thymus ssDNA-[3H]-RNA as template/primer incubated for 10 mins; set-up: species or system Human immunodeficiency virus 1
Outline: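 Recombinant HIV-1 RT (4.5 pmol) preincubated with compound 10 min at 37 °C. Then reacted 10 min at 37 °C with [3H]-RNA/calf thymus DNA hybrid (20,000 cpm) in 50 mM Tris-HCl pH 8.0, 10 mM DTT, 6 mM MgCl2, 80 mM KCl. Stopped with cold TCA/pyrophosphate; released radioactivity taken by subtraction from undigested control.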

SMILES	Time [1] [h]	pIC50 [2]	pIC50 [3]	CC50 [4] [µM]	selectivity ratio [5]	pEC50 [6]	Ratio EC50 [7]	pIC50 [8]
Cc1cn([C@H]2C[C@H](N=[N+]=[N-])[C@@H](CO)O2)c(=O)[nH]c1=O [ZIDOVUDINE]	4	–	–	–	–	–	–	–
CCCNC(=O)C1C(=O)N(O)C(=O)c2ccccc21 (stereo unspecified)	–	5.70	5.74	131	4.7	4.55	–	–
CCCCCCCCCNC(=O)C1C(=O)N(O)C(=O)c2ccccc21 (stereo unspecified)	–	5.18	5.18	88.5	3	4.54	–	–
CC(C)(C)NC(=O)C1C(=O)N(O)C(=O)c2ccccc21 (stereo unspecified)	–	5.35	5.35	142	–	< 3.85	–	–
CC(C)c1nc(CN(C)C(=O)N[C@H](C(=O)N[C@@H](Cc2ccccc2)C[C@H](O)[C@H](Cc2ccccc2)NC(=O)OCc2cncs2)C(C)C)cs1 [RITONAVIR]	25	–	–	–	–	–	–	–
CCCCCNC(=O)C1C(=O)N(O)C(=O)c2ccccc21 (stereo unspecified)	–	6.28	6.19	130	12.1	4.97	–	–
O=C(NC1CC1)C1C(=O)N(O)C(=O)c2ccccc21 (stereo unspecified)	–	5.40	5.67	> 250	> 6	4.37	–	–
CCCCN(C)C(=O)C1C(=O)N(O)C(=O)c2ccccc21 (stereo unspecified)	–	5.06	5.06	63.8	–	< 4.20	–	–
CCCCCCCCNC(=O)C1C(=O)N(O)C(=O)c2ccccc21 (stereo unspecified)	–	5.04	5.04	98.5	3.5	4.55	–	–
C[C@@H]1CCO[C@H]2Cn3cc(C(=O)NCc4ccc(F)cc4F)c(=O)c(O)c3C(=O)N12 [DOLUTEGRAVIR]	–	–	–	–	–	–	5	–
CCCCCCCNC(=O)C1C(=O)N(O)C(=O)c2ccccc21 (stereo unspecified)	–	5.98	6.07	110	3.4	4.49	–	4.63
O=C(NC1CCCC1)C1C(=O)N(O)C(=O)c2ccccc21 (stereo unspecified)	–	5.44	5.87	> 250	> 4	4.21	–	–
CC(C)NC(=O)C1C(=O)N(O)C(=O)c2ccccc21 (stereo unspecified)	–	5.30	5.35	162	5.4	4.52	–	–
CCN(CC)C(=O)C1C(=O)N(O)C(=O)c2ccccc21 (stereo unspecified)	–	3.69	3.91	28	–	< 4.55	–	–
O=C(NC1CCCCC1)C1C(=O)N(O)C(=O)c2ccccc21 (stereo unspecified)	–	5.47	6.15	> 250	> 3	4.10	–	–
CCCCNC(=O)C1C(=O)N(O)C(=O)c2ccccc21 (stereo unspecified)	–	6.32	6.18	128	14	5.04	–	4.82
O=C(C1C(=O)N(O)C(=O)c2ccccc21)N1CCCCC1 (stereo unspecified)	–	5.04	5.09	120	–	< 3.92	–	–
